Measured values collected from several papers.
Protocols differ between the studies behind these lines.
Target: Dual specificity protein kinase CLK4 (CLK4, Homo sapiens, UniProt Q9HAZ1)

COc1cnc(Nc2cccc(S(N)(=O)=O)c2)nc1N1CCN(c2ccccc2)CC1 — remaining binding (binding; competition with immobilised ligand; 1 µM): 100%
O=C(c1ccc(Nc2ncc(Cl)c(-c3cc4ccccc4s3)n2)cc1)N1CCC(N2CCCC2)CC1 — remaining binding (binding; competition with immobilised ligand; 1 µM): 0%
C=CC(=O)N1CCC(C(=O)NCC(=O)N2CCN(c3nc(-c4cnc(N)nc4C(F)F)nc(N4CCOCC4)n3)CC2)CC1 — remaining binding (binding; competition with immobilised ligand; 1 µM): 100%
O=C(NCCCN1CCOCC1)c1ccc(Nc2nccc(-c3cc4ccccc4s3)n2)cc1 — remaining binding (binding; competition with immobilised ligand; 1 µM): 11%
F[C@@H]1CCN(c2nccc(-c3cnn4ncccc34)n2)C1 — remaining binding (binding; 1 µM): 60%
CNC(=O)[C@@H]1CC[C@@H](n2c(-c3ccc4cnccc4c3)nc3ccc(C(=O)NCc4cccc(C(N)=O)c4)cc32)C1 — remaining binding (binding; competition with immobilised ligand; 1 µM): 100%
O=C(NCC1CCOCC1)c1n[nH]cc1NC(=O)c1c(F)cccc1F — remaining binding (binding; competition with immobilised ligand; 1 µM): 32%
C[C@@H](c1ccc(-n2cnc3c(N)ncnc32)cc1)N1CCc2nn(C)c(Cc3ccccc3)c2C1=O — remaining binding (binding; competition with immobilised ligand; 0.1 µM): 100%
Cc1c(NC(=O)c2cc(C(N)=O)nc3cc(F)ccc23)c(C(F)(F)F)nn1Cc1ccc(C(C)(C)C)cc1 — remaining binding (cell-free assay; competition with immobilised ligand; 1 µM): 100%
CC1CCCN1c1nccc(-c2cnn3ncccc23)n1 (stereo not shown) — remaining binding (binding; 1 µM): 55%
CC1=C(C#N)C(c2ccc3c(c2)c(NC(=O)c2ccccc2C)nn3C)C(C#N)=C(C)N1 — remaining binding (cell-free assay; competition with immobilised ligand; 1 µM): 76%
Cc1cnc(Nc2ccc(C(=O)N3CCC(N4CCCC4)CC3)cc2)nc1-c1cc2ccccc2s1 — remaining binding (binding; competition with immobilised ligand; 1 µM): 11%
Cc1nc(N2CC[C@@H](O)C2)ncc1-c1cc(C(F)(F)F)cc2[nH]ncc12 — remaining binding (binding; competition with immobilised ligand; 1 µM): 92%
CN(C)c1nccc(-c2cnc3ncccn23)n1 — remaining binding (binding; 1 µM): 14%
O=S(=O)(NC1CCC(c2cc(F)ccc2F)(S(=O)(=O)c2ccc(Cl)cc2)CC1)C(F)(F)F (stereo not shown) — remaining binding (cell-free assay; competition with immobilised ligand; 1 µM): 84%
CN(C)c1ncc(F)c(-c2cnn3ncccc23)n1 — remaining binding (binding; 1 µM): 61%
CO[C@@H](C)c1c(Nc2ccc([C@H](N(C)C(=O)C3CCS(=O)(=O)CC3)C(F)(F)F)cc2)cnc2cc(Cl)nn12 — remaining binding (cell-free assay; competition with immobilised ligand; 1 µM): 94%
C[C@H]1CCN(c2nccc(-c3cnn4ncccc34)n2)C1 — remaining binding (binding; 1 µM): 9.9%
O=C(NCCCC1CCCCC1)c1ccc(CNC(=O)c2cnn(-c3ccccc3)c2C(F)(F)F)cc1 — remaining binding (cell-free assay; competition with immobilised ligand; 0.1 µM): 100%
N[C@@H]1CCN(c2nccc(-c3cnn4ncccc34)n2)C1 — remaining binding (binding; 1 µM): 25%
CC(C)(O)c1cncc(-c2nc3ccc(F)cc3n2C2CC2)c1 — remaining binding (cell-free assay; competition with immobilised ligand; 1 µM): 54%
Nc1ncc2c(n1)-c1c([nH]c3ccc(C#CC4CC4)cc13)CCCC2 — remaining binding (binding; competition with immobilised ligand; 1 µM): 76%
